From ChEMBL document CHEMBL4028909, “Discovery of an Orally Bioavailable Benzofuran Analogue That Serves as a β-Amyloid Aggregation Inhibitor for the Potential Treatment of Alzheimer's Disease” (J Med Chem, 2018)
Calls of active or inactive are those of the source. No cut-off for these calls is given here.

Key:
[1] = Tmax in mouse at 10 mg/kg, po; type: ADME, organism-based; settings: in vivo
How it was run: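 Mouse pharmacokinetics: single i.v. dose of 3 mg/kg, or oral doses of 3, 10 and 30 mg/kg. Plasma concentration–time curves gave T1/2 (terminal, hr), Tmax (hr), Cmax, AUC and bioavailability (%).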

[2] = AUClast in mouse at 3 mg/kg, po; type: ADME, organism-based; design: dose 3 mg/kg, time 0 - last, route oral; settings: in vivo
How it was run: (§1)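 Mice received a single dose of 3 mg/kg i.v. or 3, 10 or 30 mg/kg orally. Plasma concentration-time profiles were analysed for AUC from zero to infinity and to the last measured time (hr*ng/mL), Cmax (ng/mL, C0 after i.v.), Tmax and terminal half-life (hr), and oral bioavailability (%).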

Canis familiaris = test: Volume of distribution at steady state in po dosed dog; type: ADME, organism-based, Canis lupus familiaris; settings: in vivo
Mus musculus [3] = test: Reversal of cognitive deficit in double APP/PS1 transgenic Alzheimer's disease mouse model assessed as increase in spatial memory function by measuring spontaneous alternation at 30 mg/kg, po qd administered for 8 weeks by Y maze test (reference value: 52.64 +/- 4.15%); type: functional
How it was run: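 APP/PS1 double transgenic mice, 29 weeks old, dosed orally once daily at 30 or 100 mg/kg for eight weeks. Y-maze spontaneous alternation (%) was then measured against vehicle-treated mice, and mice were watched for apparent toxicity.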

HT-22 = test: Cytotoxicity against mouse HT22 cells assessed as effect on cell viability at 1.25 to 10 uM after 18 hrs by MTT assay; type: cell-based; settings: ht-22, 18 h
How it was run: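 Mouse HT22 cells were treated with compound alone at the stated concentrations, without Aβ aggregates. Viability was read by MTT.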

[4] = Half life in po ICR mouse; type: ADME, organism-based; settings: in vivo
[5] = Half-life in po dosed dog; settings: in vivo
[6] = Clearance in iv dosed dog; type: ADME, organism-based, Canis lupus familiaris; settings: in vivo
[7] = Cmax in po dosed monkey; type: ADME, organism-based, Macaca mulatta; design: route oral; settings: rhesus monkey, in vivo
[8] = Cmax in po dosed rat; type: ADME, organism-based; design: route oral; settings: in vivo
[9] = Cmax in po dosed ICR mouse; type: ADME, organism-based; design: route oral; settings: in vivo
[10] = molecular target: Amyloid-beta precursor protein (Homo sapiens) (UniProt P05067); test: Induction of HFIP-pretreated amyloid beta (1 to 42) (unknown origin) disaggregation at 3.1 to 50 uM after 1 hr by Thioflavin-T fluorescence assay relative to control
[11] = Half life in po dosed rat; type: ADME, organism-based; settings: in vivo
[12] = AUC in po dosed monkey; type: ADME, organism-based, Macaca mulatta; settings: rhesus monkey, in vivo
Mus musculus [13] = test: Reversal of cognitive deficit in amyloid beta (1 to 42)-treated Alzheimer's disease ICR mouse model assessed as step-through latency time at 10 mg/kg, po administered for 3 consecutive days by passive avoidance test; type: functional
How it was run: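 Acute AD model: preformed Aβ aggregates injected into the brains of normal mice. Compound given orally for three consecutive days, then step-through passive avoidance was tested by a standard protocol. Read-out is step-through latency (sec), compared against control and vehicle groups.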

[14] = Clearance in iv dosed monkey; type: ADME, organism-based, Macaca mulatta; settings: rhesus monkey, in vivo
Mus musculus [15] = test: Antiamyloidogenic activity in po dosed double APP/PS1 transgenic Alzheimer's disease mouse model assessed as decrease in amyloid beta (1 to 40) levels in brain administered as qd for 8 weeks by sandwich ELISA; type: functional, organism-based
How it was run: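 APP/PS1 mice, 29 weeks old, were dosed orally once daily for eight weeks at 30 or 100 mg/kg, with a vehicle group. Brain tissue was homogenized and amyloid fibrils were solubilized to monomers. Aβ1-40 and Aβ1-42 were then quantified by immunoassay with antibodies specific to monomeric Aβ.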

Mus musculus [16] = test: Reversal of cognitive deficit in amyloid beta (1 to 42)-treated Alzheimer's disease ICR mouse model assessed as increase in spatial memory function administered orally for 3 consecutive days by Y maze test; type: functional
How it was run: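 Acute AD model: preformed Aβ aggregates injected directly into the brains of normal mice to induce acute neurotoxicity. Compound given orally for three consecutive days, then the Y-maze was run. Read-out is percentage of spontaneous alternation, compared against normal and vehicle-treated mice.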

Cytochrome P450 2C8 = molecular target: T1, Cytochrome P450 2C8 (Homo sapiens, UniProt P10632); test: Inhibition of CYP2C8 in human liver microsomes preincubated for 5 mins followed by addition of NADPH generating system measured after 20 mins by LC-MS/MS analysis; type: ADME
T1 sequence (P10632 whole entry): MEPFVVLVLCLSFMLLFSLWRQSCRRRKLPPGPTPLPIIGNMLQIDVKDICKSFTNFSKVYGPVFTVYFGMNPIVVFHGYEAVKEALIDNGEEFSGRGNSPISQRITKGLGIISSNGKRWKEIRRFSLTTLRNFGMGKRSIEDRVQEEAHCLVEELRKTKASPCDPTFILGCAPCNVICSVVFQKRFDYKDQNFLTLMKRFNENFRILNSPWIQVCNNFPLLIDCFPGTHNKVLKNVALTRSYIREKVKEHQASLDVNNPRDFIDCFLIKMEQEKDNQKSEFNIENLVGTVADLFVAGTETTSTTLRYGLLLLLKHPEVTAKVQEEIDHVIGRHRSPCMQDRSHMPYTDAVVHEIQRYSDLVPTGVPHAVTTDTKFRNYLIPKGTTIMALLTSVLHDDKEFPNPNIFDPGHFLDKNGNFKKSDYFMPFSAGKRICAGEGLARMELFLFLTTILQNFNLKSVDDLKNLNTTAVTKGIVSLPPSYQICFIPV
How it was run: (§2)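 Inhibition of each CYP isozyme (1A2, 2A6, 2C8, 2C9, 2C19, 2D6, 3A4) was measured in human liver microsomes. IC50 values were reported in μM.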

[17] = Half-life in po dosed monkey; settings: rhesus monkey, in vivo
Cytochrome P450 2D6 = Cytochrome P450 2D6 (Homo sapiens, UniProt P10635); test: Inhibition of CYP2D6 in human liver microsomes preincubated for 5 mins followed by addition of NADPH generating system measured after 20 mins by LC-MS/MS analysis; type: ADME; how it was run: as §2
[18] = Cmax in mouse at 3 mg/kg, po; type: ADME, organism-based; design: dose 3 mg/kg, route oral; settings: in vivo; how it was run: as §1
[19] = molecular target: Amyloid-beta precursor protein (Homo sapiens) (UniProt P05067); test: Inhibition of HFIP-pretreated amyloid beta (1 to 42) (unknown origin) aggregation after 1 hr by transmission electron microscopic method
[20] = AUC (infinity) in mouse at 30 mg/kg, po; type: ADME, organism-based; design: dose 30 mg/kg, time infinity, route oral; settings: in vivo; how it was run: as §1
Cytochrome P450 2C9 = Cytochrome P450 2C9 (Homo sapiens, UniProt P11712); test: Inhibition of CYP2C9 in human liver microsomes preincubated for 5 mins followed by addition of NADPH generating system measured after 20 mins by LC-MS/MS analysis; type: ADME; how it was run: as §2
Cytochrome P450 2C9, sequence (P11712 whole entry): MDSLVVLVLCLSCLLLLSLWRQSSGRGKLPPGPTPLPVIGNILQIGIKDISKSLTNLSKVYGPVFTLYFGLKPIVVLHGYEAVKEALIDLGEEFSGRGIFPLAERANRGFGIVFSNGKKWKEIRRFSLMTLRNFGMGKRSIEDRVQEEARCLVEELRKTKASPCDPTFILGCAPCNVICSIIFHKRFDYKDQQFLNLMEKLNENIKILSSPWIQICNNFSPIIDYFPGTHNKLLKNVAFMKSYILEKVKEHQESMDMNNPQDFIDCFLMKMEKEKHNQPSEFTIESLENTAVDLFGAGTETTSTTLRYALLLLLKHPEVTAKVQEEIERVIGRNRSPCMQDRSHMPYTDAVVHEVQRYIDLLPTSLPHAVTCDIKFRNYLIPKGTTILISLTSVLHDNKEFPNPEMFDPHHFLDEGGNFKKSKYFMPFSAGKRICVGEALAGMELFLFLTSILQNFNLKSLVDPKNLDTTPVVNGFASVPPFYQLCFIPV

Amyloid-beta precursor protein (Homo sapiens), sequence (P05067 whole entry): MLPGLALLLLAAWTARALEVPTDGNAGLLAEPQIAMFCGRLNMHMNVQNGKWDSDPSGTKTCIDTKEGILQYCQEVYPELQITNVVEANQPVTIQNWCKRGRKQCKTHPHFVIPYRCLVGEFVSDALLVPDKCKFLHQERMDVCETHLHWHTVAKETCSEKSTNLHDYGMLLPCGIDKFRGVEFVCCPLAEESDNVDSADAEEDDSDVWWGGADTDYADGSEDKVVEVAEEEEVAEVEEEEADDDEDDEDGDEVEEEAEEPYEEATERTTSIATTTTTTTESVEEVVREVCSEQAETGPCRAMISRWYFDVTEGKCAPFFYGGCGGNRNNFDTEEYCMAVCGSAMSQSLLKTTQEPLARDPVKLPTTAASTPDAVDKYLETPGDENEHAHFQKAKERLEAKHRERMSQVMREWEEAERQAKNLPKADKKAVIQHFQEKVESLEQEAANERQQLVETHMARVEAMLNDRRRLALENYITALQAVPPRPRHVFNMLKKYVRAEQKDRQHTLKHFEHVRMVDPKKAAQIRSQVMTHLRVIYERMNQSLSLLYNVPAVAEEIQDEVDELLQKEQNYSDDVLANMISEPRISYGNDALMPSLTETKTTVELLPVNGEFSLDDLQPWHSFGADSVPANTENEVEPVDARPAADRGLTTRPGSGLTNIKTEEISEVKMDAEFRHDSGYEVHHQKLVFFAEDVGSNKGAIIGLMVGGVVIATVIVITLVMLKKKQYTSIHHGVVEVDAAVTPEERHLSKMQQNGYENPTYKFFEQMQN
Cytochrome P450 2D6, sequence (P10635 whole entry): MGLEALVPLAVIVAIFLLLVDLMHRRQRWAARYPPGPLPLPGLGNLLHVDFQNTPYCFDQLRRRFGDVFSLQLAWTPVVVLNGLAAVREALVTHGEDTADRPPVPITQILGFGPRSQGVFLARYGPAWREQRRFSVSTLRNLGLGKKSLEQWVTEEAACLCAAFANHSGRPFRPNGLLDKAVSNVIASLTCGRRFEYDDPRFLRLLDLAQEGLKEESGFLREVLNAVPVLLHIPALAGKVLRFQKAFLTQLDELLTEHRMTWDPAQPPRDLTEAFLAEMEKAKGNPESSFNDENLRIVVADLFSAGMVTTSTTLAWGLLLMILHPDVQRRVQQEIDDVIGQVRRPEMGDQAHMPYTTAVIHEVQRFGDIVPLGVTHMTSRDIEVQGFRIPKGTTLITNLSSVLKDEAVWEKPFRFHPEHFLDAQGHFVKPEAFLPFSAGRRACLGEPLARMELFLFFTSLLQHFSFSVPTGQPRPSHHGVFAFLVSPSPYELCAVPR

Work on `COCCCc1ccc2oc(-c3ccc(OC)c(OC)c3)cc2c1` yielded a Tmax [1] of 0.7 h, an AUC(0-t) [2] of 246 ng·h/mL and a Vdss (Canis familiaris) of 2.7 L/kg. The Activity (Mus musculus [3]) was 63.73%, the Activity (HT-22) was “Non-Toxic” and the half-life [4] was 5.87 h. It also gave a t1/2 [5] of 1.4 h, a clearance [6] of 29 mL/min/kg and a Cmax [7] of 969 ng/mL. For the same compound, the Cmax [8] was 421 ng/mL, the Cmax [9] was 944 ng/mL and the Activity [10] was 40%. For the same compound, the half-life [11] was 3.8 h, the AUC [12] was 13700 ng·h/mL and the Time (Mus musculus [13]) was 201.2 s. For the same compound, the clearance [14] was 7 mL/min/kg, the Activity (Mus musculus [15]) was “Dose-dependent effect” and the Activity (Mus musculus [16]) was “Dose-dependent effect”. The ED50 (Mus musculus [16]; po) was 0.18 mg/kg, the IC50 (Cytochrome P450 2C8) was 31.4 µM and the t1/2 [17] was 12.9 h. The IC50 (Cytochrome P450 2D6) was > 50 µM, the Cmax [18] was 102 ng/mL and the inhibition [19] was “Active”. For the same compound, the AUC(0-inf) [20] was 10500 ng·h/mL and the IC50 (Cytochrome P450 2C9) was > 50 µM.
